Only some compounds are listed: those with a hit (about 4.6% of all), similar ones and a draw of the others.
ALR H2O2 inh: blocks human ALR sulfhydryl oxidase activity. P55789. purified ALR, DTT oxidation, H2O2 HRP-luminol luminescence. inhibition, % (concentration not given with the values). 290,000 compounds, 3.8% hits. AID 485317;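 active means mean replicate inhibition above about 79%, with every replicate also reaching it, limit read from the data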
UCH37 inh: human UCH37 deubiquitinating enzyme inhibition; purified proteasome/UCH37, Ub-AMC cleavage fluorescence; inhibition, % (no concentration beside the values); 330,000 compounds, 0.33% hits; AID 588478;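 active means mean inhibition over replicate wells above about 20%, limit read from the data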
Target sequence (Q9Y5K5 whole entry, looked up): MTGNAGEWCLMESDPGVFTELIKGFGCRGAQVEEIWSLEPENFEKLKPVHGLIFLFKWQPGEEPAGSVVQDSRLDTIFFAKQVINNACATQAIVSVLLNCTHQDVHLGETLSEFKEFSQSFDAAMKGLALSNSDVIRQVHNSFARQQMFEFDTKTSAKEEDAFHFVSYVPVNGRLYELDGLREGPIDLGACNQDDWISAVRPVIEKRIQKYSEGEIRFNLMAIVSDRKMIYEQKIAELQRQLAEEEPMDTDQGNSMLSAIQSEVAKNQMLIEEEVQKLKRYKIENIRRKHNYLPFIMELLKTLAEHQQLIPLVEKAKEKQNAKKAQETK
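Test system – human UCH37 enzyme supplied as purified proteasome complex · Incubation – 30 min preincubation with enzyme, 25 min cleavage at room temperature · Detection – AMC fluorescence from Ub-AMC cleavage, excitation 355 nm, emission 460 nm · Benchmarks – no-proteasome wells (full inhibition) and compound-free wells (no inhibition)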
FAS TE block: inhibitors of human fatty acid synthase thioesterase domain. inhibition, % at 15 µM. AID 602261. P49327. recombinant FAS-TE, OMFH fluorogenic substrate, fluorescence endpoint. 360,000 compounds, 0.67% hits;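 active means compounds whose normalised, plate-corrected inhibition of enzyme fluorescence in the single-dose primary screen is 50% or more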
M18AAP inhibitor: PfM18AAP enzyme inhibition; recombinant PfM18AAP, H-Glu-NHMec fluorogenic cleavage; inhibition, % at 7.35 µM; 290,000 compounds, 1.2% hits; AID 1822;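 active means inhibition above the campaign mean inhibition over all tested compounds plus 3 SD, cut at about 28% in these data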
Rtt109 HAT inh: inhibitors of Candida albicans Rtt109/Vps75 histone acetyltransferase. purified Rtt109/Vps75, ThioGlo CoA-SH fluorescence, 4 h. inhibition, % at 34.9 µM. 330,000 compounds, 0.16% hits;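 active means inhibition of at least 50% in every replicate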
HDAC3 inhib: human HDAC3 inhibition | O15379 | recombinant HDAC3, fluorogenic peptide/trypsin coupled, fluorescence | inhibition, % at 8.3 µM | 320,000 compounds, 0.15% hits | AID 2718; in the data active means inhibition above about 26%, passing the limit was not always enough
Numbers stand for hits.

What do the screens show for `c1ccc(NCC2OCc3ccccc3CO2)cc1`?
ALR H2O2 inh: 98; UCH37 inh: inactive; FAS TE block: inactive; M18AAP inhibitor: inactive; Rtt109 HAT inh: inactive; HDAC3 inhib: inactive

Results for Cc1ccccc1OCCCC(=O)Nc1ccc2c(c1)OCO2 ?
ALR H2O2 inh: 98; UCH37 inh: inactive; FAS TE block: inactive; M18AAP inhibitor: inactive; Rtt109 HAT inh: inactive; HDAC3 inhib: inactive

Results for Cc1c(C=NO)c2ccccn2c1C=O ?
UCH37 inh: inactive

What do the screens show for `S=c1[nH]nc(Cc2ccccc2)n1Cc1ccco1`?
ALR H2O2 inh: 89; UCH37 inh: inactive; FAS TE block: inactive; M18AAP inhibitor: inactive; Rtt109 HAT inh: inactive; HDAC3 inhib: inactive

How did Cc1ccc(C(=NNc2nc3ccccc3s2)C2=C(O)c3ccccc3C2=O)cc1 do in these assays?
UCH37 inh: inactive

What do the screens show for `CC(C)(C)c1ccc(OCC(=O)NN=Cc2ccsc2)cc1`?
UCH37 inh: inactive

What do the screens show for `COc1cccc(C=Nn2c(-c3n[nH]c4c3CCC4)n[nH]c2=S)c1OC`?
UCH37 inh: inactive

What do the screens show for `Cc1ccc(NC(=O)Nc2cccs2)c(Cl)c1`?
ALR H2O2 inh: inactive; UCH37 inh: inactive; FAS TE block: inactive; M18AAP inhibitor: inactive; Rtt109 HAT inh: inactive; HDAC3 inhib: inactive

What do the screens show for `Cc1ccc(C(=O)N2CCN(c3ccccc3O)CC2)cc1S(=O)(=O)N1CCCCC1`?
ALR H2O2 inh: 97.6; UCH37 inh: inactive; FAS TE block: inactive; Rtt109 HAT inh: inactive; HDAC3 inhib: inactive

What do the screens show for `COc1ccc(C(=O)O/N=C2\CCS(=O)(=O)c3sccc32)cc1`?
ALR H2O2 inh: inactive; FAS TE block: inactive; M18AAP inhibitor: inactive; Rtt109 HAT inh: inactive; HDAC3 inhib: 52

How did Cc1ccc(S(=O)(=O)N/N=C/c2ccccc2O)cc1[N+](=O)[O-] do in these assays?
ALR H2O2 inh: 96; FAS TE block: inactive; M18AAP inhibitor: inactive; Rtt109 HAT inh: inactive; HDAC3 inhib: inactive

Results for Cc1cccc(-c2nc(CS(=O)CC(=O)NCC3CCCO3)c(C)o2)c1 (stereo unspecified) ?
UCH37 inh: inactive; FAS TE block: inactive; M18AAP inhibitor: inactive; Rtt109 HAT inh: inactive; HDAC3 inhib: inactive

How did CN(C)C(=NO)c1c(Cl)cccc1Cl do in these assays?
UCH37 inh: inactive

How did Cn1c(-c2cc(Br)ccc2O)n[nH]c1=S do in these assays?
ALR H2O2 inh: 98; UCH37 inh: inactive; FAS TE block: inactive; M18AAP inhibitor: inactive; Rtt109 HAT inh: inactive; HDAC3 inhib: inactive

Results for N#C/C(=C\c1coc2ccccc2c1=O)C(N)=S ?
ALR H2O2 inh: inactive; UCH37 inh: inactive; FAS TE block: inactive; M18AAP inhibitor: inactive; Rtt109 HAT inh: inactive; HDAC3 inhib: inactive

Results for COc1ccc(-c2[nH]c(-c3ccc(C)cc3)nc2SCC(=O)Nc2nccs2)cc1 ?
ALR H2O2 inh: 94; UCH37 inh: inactive; FAS TE block: inactive; M18AAP inhibitor: inactive; Rtt109 HAT inh: inactive; HDAC3 inhib: inactive

What do the screens show for `O=C(NN=Cc1cccs1)c1cccnc1`?
UCH37 inh: inactive

How did Cc1ccc(S(=O)(=O)N2C[C@H]3[C@H]4C(=O)N(c5ccccc5)C(=O)[C@H]4CC(=O)[C@H]3[C@@H]2c2ccccc2F)cc1 do in these assays?
FAS TE block: inactive

How did O=C(NN1C(=O)c2ccccc2NC1c1ccccn1)c1ccc([N+](=O)[O-])cc1 (stereo unspecified) do in these assays?
ALR H2O2 inh: inactive; UCH37 inh: inactive; FAS TE block: inactive; M18AAP inhibitor: inactive; Rtt109 HAT inh: inactive; HDAC3 inhib: inactive

What do the screens show for `COc1ccccc1NC(=O)C(=O)NN=C(C)CC(=O)Nc1ccccn1`?
UCH37 inh: inactive

Results for COc1ccccc1C=NNC(=O)c1ccc(N(C)S(=O)(=O)c2ccccc2)cc1 ?
UCH37 inh: inactive

Results for O=S(=O)(c1ccc(F)cc1)N1CCN=C1SCc1cccnc1 ?
ALR H2O2 inh: 98; UCH37 inh: inactive; FAS TE block: inactive; M18AAP inhibitor: inactive; Rtt109 HAT inh: inactive; HDAC3 inhib: inactive

How did CC(C)n1c(O)c(/C=C2\C=Nc3ccccc32)sc1=Nc1ccccc1 do in these assays?
UCH37 inh: inactive; FAS TE block: inactive; M18AAP inhibitor: inactive; HDAC3 inhib: inactive

Screens deposited in PubChem BioAssay by several laboratories.
